How the values were obtained:
[1] = target: T1, RAS guanyl-releasing protein 1 (Homo sapiens, UniProt O95267); test: Activation of GFP-tagged RasGRP1 (unknown origin) expressed in HEK293 cells assessed as ERK1/2 phosphorylation after 30 mins by immunoblot method; assay type: cell-based
T1 sequence (O95267 whole entry): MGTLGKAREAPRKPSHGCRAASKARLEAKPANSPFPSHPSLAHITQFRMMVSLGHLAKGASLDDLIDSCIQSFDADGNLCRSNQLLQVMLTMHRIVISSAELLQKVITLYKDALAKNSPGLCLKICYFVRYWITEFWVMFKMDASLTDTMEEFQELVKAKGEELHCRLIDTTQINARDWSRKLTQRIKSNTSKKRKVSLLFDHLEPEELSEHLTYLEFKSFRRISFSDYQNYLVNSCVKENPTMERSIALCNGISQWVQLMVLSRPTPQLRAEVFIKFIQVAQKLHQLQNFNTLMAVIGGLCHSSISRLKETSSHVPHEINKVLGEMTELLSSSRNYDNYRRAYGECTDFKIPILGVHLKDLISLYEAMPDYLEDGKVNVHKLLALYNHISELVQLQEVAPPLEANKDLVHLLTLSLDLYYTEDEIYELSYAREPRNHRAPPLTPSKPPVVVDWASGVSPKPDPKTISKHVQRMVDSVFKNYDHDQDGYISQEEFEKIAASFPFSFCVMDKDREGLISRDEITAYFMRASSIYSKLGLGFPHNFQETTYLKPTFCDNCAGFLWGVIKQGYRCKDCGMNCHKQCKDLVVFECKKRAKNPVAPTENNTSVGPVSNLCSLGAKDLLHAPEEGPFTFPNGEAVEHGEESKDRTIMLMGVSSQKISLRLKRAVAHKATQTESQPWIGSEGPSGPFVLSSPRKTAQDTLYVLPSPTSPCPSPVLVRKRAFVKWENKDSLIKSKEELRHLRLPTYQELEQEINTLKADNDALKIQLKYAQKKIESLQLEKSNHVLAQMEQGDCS
Method in brief: (§1)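 Cells expressing GFP-RasGRP1/3 (HEK293 or LNCaP, 48 h after plating, transfected; expression checked by fluorescence 24-48 h later) or Ramos with endogenous RasGRP3 treated with half-log increasing concentrations (max 10 µM), 1000 nM PMA or DMSO, 37 °C, 30 min, 5% CO2. RasGTP by Raf1 RBD bead pulldown and anti-Pan-Ras immunoblot; pERK by western blot. Band intensities normalized to 1000 nM PMA; EC50 from n = 3.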

[2] = target: T2, Protein kinase C delta type (Homo sapiens, UniProt Q05655); test: Activation of PKCdelta (unknown origin) expressed in human LNCAP cells harboring GFP-tagged RasGRP3 assessed as phosphorylation at ser299 residues after 30 mins by immunoblot method; assay type: cell-based
T2 sequence (Q05655 whole entry): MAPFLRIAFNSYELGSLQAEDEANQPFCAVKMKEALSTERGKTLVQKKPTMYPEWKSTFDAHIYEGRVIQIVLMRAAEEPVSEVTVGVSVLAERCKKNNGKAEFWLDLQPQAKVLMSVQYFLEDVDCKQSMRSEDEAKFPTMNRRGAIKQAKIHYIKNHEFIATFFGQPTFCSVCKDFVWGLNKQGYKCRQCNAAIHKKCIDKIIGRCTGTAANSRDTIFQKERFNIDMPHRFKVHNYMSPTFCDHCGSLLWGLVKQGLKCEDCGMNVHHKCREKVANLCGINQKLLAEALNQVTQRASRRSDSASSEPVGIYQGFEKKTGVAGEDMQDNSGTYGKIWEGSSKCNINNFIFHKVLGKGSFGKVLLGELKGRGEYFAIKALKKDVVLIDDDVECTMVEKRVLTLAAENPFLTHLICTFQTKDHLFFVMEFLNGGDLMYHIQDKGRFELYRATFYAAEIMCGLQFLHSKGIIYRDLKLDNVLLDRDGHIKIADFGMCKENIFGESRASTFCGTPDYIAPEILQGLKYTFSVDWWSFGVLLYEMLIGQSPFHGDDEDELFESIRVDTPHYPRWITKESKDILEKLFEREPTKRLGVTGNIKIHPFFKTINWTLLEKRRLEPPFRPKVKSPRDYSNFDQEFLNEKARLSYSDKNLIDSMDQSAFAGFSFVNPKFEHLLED
Method in brief: (§2)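 PKCδ activation read as phospho-S299 on western blots of lysates (50 µg protein, 10% SDS-PAGE, milk blocking, anti-PKCδS299 overnight). Cells: GFP-RasGRP1/3-transfected HEK293 or LNCaP, or Ramos, treated 30 min at 37 °C with half-log doses (maximum 10 µM), 1000 nM PMA or DMSO. Scanned intensities normalized to 1000 nM PMA; EC50 mean ± SEM, n = 3; values above 10 µM extrapolated.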

Homo sapiens [3] = species: Homo sapiens; test: Selectivity ratio of EC50 for PKCdelta (unknown origin) expressed in HEK293 cells harboring GFP-tagged RasGRP1 to EC50 for GFP-tagged RasGRP1 (unknown origin) expressed in HEK293 cells assessed as ERK1/2 phosphorylation; assay type: cell-based
[4] = target: T1, RAS guanyl-releasing protein 1; test: Activation of GFP-tagged RasGRP1 (unknown origin) expressed in human LNCAP cells after 30 mins by immunoblot method; assay type: cell-based; method in brief: as §1
[5] = target: T3, Ras guanyl-releasing protein 3 (Homo sapiens, UniProt Q8IV61); test: Activation of GFP-tagged RasGRP3 (unknown origin) expressed in HEK293 cells assessed as ERK1/2 phosphorylation after 30 mins by immunoblot method; assay type: cell-based; method in brief: as §1
T3 sequence (Q8IV61 whole entry): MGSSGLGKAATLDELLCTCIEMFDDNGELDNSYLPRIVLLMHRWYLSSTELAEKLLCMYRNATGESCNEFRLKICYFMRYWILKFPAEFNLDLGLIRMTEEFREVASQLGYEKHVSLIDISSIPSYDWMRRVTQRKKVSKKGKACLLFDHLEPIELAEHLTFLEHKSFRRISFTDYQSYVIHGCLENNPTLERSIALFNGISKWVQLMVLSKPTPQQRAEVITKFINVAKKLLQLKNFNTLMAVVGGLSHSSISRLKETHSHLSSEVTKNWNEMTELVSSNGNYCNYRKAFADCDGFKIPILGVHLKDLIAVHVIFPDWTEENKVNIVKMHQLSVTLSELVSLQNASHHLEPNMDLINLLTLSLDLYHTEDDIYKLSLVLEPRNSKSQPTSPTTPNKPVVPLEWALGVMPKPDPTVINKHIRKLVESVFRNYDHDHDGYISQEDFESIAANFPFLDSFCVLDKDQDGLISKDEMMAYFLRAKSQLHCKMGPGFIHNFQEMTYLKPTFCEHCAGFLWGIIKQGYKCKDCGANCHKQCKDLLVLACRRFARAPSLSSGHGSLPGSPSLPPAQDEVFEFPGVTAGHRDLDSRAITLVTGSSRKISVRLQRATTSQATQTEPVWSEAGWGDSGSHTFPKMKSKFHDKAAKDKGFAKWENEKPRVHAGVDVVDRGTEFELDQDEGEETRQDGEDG

[6] = target: T2, Protein kinase C delta type; test: Activation of PKCdelta in human Ramos cells expressing RasGRP3 assessed as phosphorylation at ser299 residues after 30 mins by immunoblot method; assay type: cell-based; method in brief: as §2
Homo sapiens [7] = species: Homo sapiens; test: Selectivity ratio of EC50 for PKCdelta in human Ramos cells expressing RasGRP3 to EC50 for RasGRP3 in human Ramos cells assessed as ERK1/2 phosphorylation; assay type: cell-based
Homo sapiens [8] = species: Homo sapiens; test: Selectivity ratio of EC50 for PKCdelta (unknown origin) expressed in human LNCAP cells harboring GFP-tagged RasGRP3 to EC50 for GFP-tagged RasGRP3 (unknown origin) expressed in human LNCAP cells assessed as ERK1/2 phosphorylation; assay type: cell-based
[9] = target: T3, Ras guanyl-releasing protein 3; test: Displacement of [3H]PDBu from full length MBP-tagged human RasGRP3 expressed in Escherichia coli BL21 (DE3) after 5 mins by scintillation counting
Method in brief: (§3)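 Competition of [3H]PDBu binding by polyethylene glycol precipitation, with 100 µg/ml phosphatidylserine and ≤0.003% Triton X-100, 5 min at 37 °C. Proteins: full-length purified human PKCα, PKCε; full-length RasGRP1; MBP-RasGRP3 from E. coli BL21(DE3) induced with 0.3 mM IPTG 6 h at room temperature. Ki mean ± SEM of ≥2 experiments, triplicate points.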

[10] = target: Protein kinase C alpha type (Homo sapiens, UniProt P17252); test: Displacement of [3H]PDBu from full length recombinant human PKCalpha expressed in baculovirus expression system after 5 mins by scintillation counting; method in brief: as §3
[11] = target: T1, RAS guanyl-releasing protein 1; test: Activation of GFP-tagged RasGRP1 (unknown origin) expressed in human LNCAP cells assessed as ERK1/2 phosphorylation after 30 mins by immunoblot method; assay type: cell-based; method in brief: as §1

EC50 [1]: 4.88 µM
EC50 [2]: 8.28 µM
EC50 [4]: 0.97 µM
EC50 [5]: 4.66 µM
EC50 [6]: 24.6 µM
Ki [9]: 0.00175 µM
Ki [10]: 0.127 µM
EC50 [11]: 3.73 µM
SMILES: Cn1cc(/C=C2\CC(CO)(COC(=O)C(C)(C)C)OC2=O)c2ccccc21 (stereo unspecified)
Ratio EC50 (Homo sapiens [3]): 2.6
Ratio EC50 (Homo sapiens [7]): 4
Ratio EC50 (Homo sapiens [8]): 2.8
